From ChEMBL document CHEMBL1124678, “New anticancer agents: alterations of the carbamate group of ethyl (5-amino-1,2-dihydro-3-phenylpyrido[3,4-b]pyrazin-7-yl)car bamates” (J Med Chem, 1989)
pIC50: −log10 of the molar value.

What was measured:
L1210 [1] = assay: Mitotic index (fraction of cells in mitosis divided by total cells ) for cultured lymphoid leukemia L1210 cells; type: functional, Mus musculus
Procedure, shortened: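 Cultured L1210 lymphoid leukemia cells exposed to agent for 12 h; mitotic index scored as fraction of cells in mitosis over total cells. Value is the nanomolar concentration giving a mitotic index of 0.5 (MI0.5).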

P388 [2] = assay: Increase in the life span of mice implanted with lymphocytic leukemia P388 at the highest nontoxic dose of 0.5 mg/Kg given to the compound intraperitoneally; type: functional; conditions: Mus musculus, P388, ip
L1210 [3] = assay: The compound was tested in vitro for growth of inhibitory activity against lymphoid leukemia L1210 cells; type: functional, cell-based, Mus musculus
Procedure, shortened: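 Cultured L1210 lymphoid leukemia cells exposed to agent for 48 h; proliferation measured against untreated control growth. IC50 is the nanomolar concentration holding growth to 50% of control; some values averaged from two determinations.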

P388 [4] = assay: Increase in the life span of mice implanted with lymphocytic leukemia P388 at the highest nontoxic dose of 12 mg/Kg given to the compound intraperitoneally; type: functional; conditions: Mus musculus, P388, ip
P388 [5] = assay: Increase in the life span of mice implanted with lymphocytic leukemia P388 at the highest nontoxic dose of 1 mg/Kg given to the compound intraperitoneally; type: functional; conditions: Mus musculus, P388, ip
P388 [6] = assay: Increase in the life span of mice implanted with lymphocytic leukemia P388 at the highest nontoxic dose of 2 mg/Kg given to the compound intraperitoneally; type: functional; conditions: Mus musculus, P388, ip
P388 [7] = assay: Increase in the life span of mice implanted with lymphocytic leukemia P388 at the highest nontoxic dose of 25 mg/Kg given to the compound intraperitoneally; type: functional; conditions: Mus musculus, P388, ip
P388 [8] = assay: Increase in the life span of mice implanted with lymphocytic leukemia P388 at the highest nontoxic dose of 50 mg/Kg given to the compound intraperitoneally; type: functional; conditions: Mus musculus, P388, ip
P388 [9] = assay: Increase in the life span of mice implanted with lymphocytic leukemia P388 at the highest nontoxic dose of 200 mg/Kg given to the compound intraperitoneally; type: functional; conditions: Mus musculus, P388, ip
P388 [10] = assay: Increase in the life span of mice implanted with lymphocytic leukemia P388 at the highest nontoxic dose of 200 mg/Kg given to the compound intraperitoneally on day 1; type: functional; conditions: Mus musculus, P388, ip, 24 h
P388 [11] = assay: Increase in the life span of mice implanted with lymphocytic leukemia P388 at the highest nontoxic dose of 1.5 mg/kg given to the compound intraperitoneally; type: functional; conditions: Mus musculus, P388, ip, route intraperitoneal

| SMILES | MI0.5 (L1210 [1]) [nM] | pIC50 (L1210 [3]; Mus musculus, L1210) | also measured |
| --- | --- | --- | --- |
| CCOC(=O)Nc1cc2c(c(N)n1)N=C(c1ccccc1)C(C)N2.O=S(=O)(O)CCO (stereo not given) | 0.74 | – | ILS at 0.5 mg/kg (P388 [2]): 46%; pIC50 (L1210 [3]; l1210): 9.27 |
| CCC(C)OC(=O)Nc1cc2c(c(N)n1)N=C(c1ccccc1)C(C)N2 (stereo not given) | – | 8.92 | ILS at 12 mg/kg (P388 [4]): 60% |
| CCOC(=O)Nc1cc2c(c(N)n1)N=C(c1ccccc1)C(C)N2.Cl (stereo not given) | 1.5 | 9.29 | ILS at 1 mg/kg (P388 [5]): 75% |
| CCOC(=O)Nc1cc2c(c(N)n1)N=C(c1ccccc1)CN2 | 2.8 | – | ILS at 2 mg/kg (P388 [6]): 51% |
| CC1Nc2cc(NC(=O)OCc3ccccc3)nc(N)c2N=C1c1ccccc1 (stereo not given) | – | 7.20 | – |
| CCOC(=O)Nc1cc2c(c(NC(C)=O)n1)N=C(c1ccccc1)CN2 | 23 | 8.07 | ILS at 25 mg/kg (P388 [7]): 49% |
| Nc1nccc2c1N=C(c1ccccc1)CN2 | >10000 | 5.55 | ILS at 50 mg/kg (P388 [8]): 0% |
| CC1Nc2cc(N)nc(N)c2N=C1c1ccccc1 (stereo not given) | 850 | 6.30 | – |
| CC(=O)Nc1cc2c(c(NC(C)=O)n1)N=C(c1ccccc1)C(C)N2C(C)=O (stereo not given) | – | < 7.00 | – |
| CCOC(=O)Nc1nc(NC(=O)OCC)c2c(c1N)NC(C)C(c1ccccc1)=N2 (stereo not given) | – | < 6.52 | ILS at 200 mg/kg (P388 [9]): 0% |
| CNC(=O)Nc1cc2c(c(N)n1)N=C(c1ccccc1)C(C)N2 (stereo not given) | – | 7.70 | ILS at 12 mg/kg (P388 [4]): 0% |
| COC(=O)Nc1cc2c(c(N)n1)N=C(c1ccccc1)C(C)N2 (stereo not given) | 0.8 | 9.27 | ILS at 1 mg/kg (P388 [5]): 88% |
| Nc1nc(NC(=O)OC2CCCCC2)cc2c1N=C(c1ccccc1)CN2 | 260 | 6.64 | ILS at 200 mg/kg (P388 [10]): 0% |
| COc1cc2c(c(OC)c1OC)-c1ccc(OC)c(=O)cc1[C@@H](NC(C)=O)CC2 [COLCHICINE] | 21 | 8.19 | – |
| CC[C@]1(O)C[C@H]2CN(CCc3c([nH]c4ccccc34)[C@@](C(=O)OC)(c3cc4c(cc3OC)N(C=O)[C@H]3[C@@](O)(C(=O)OC)[C@H](OC(C)=O)[C@]5(CC)C=CCN6CC[C@]43[C@@H]65)C2)C1 [VINCRISTINE] | 11 | 8.47 | ILS at 1.5 mg/kg (P388 [11]): 122% |
